In brackets after ≈: the same amount, converted by molar mass.
Tests used:
Assay type in all cases: functional
[1] = test system: Mycobacterium tuberculosis; experiment: Antimycobacterial activity against Mycobacterium tuberculosis H37Rv ATCC 27294 by microplate alamar blue assay
Procedure, shortened: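 Microplate Alamar Blue fluorescence assay on strain H37Rv ATCC 27294. MIC was the lowest concentration cutting fluorescence by ≥90% against the mean of replicate bacterium-only controls.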

[2] = test system: Staphylococcus aureus; experiment: Antibacterial activity against Staphylococcus aureus ATCC 2592 after 18 to 24 hrs by NCCLS method
Procedure, shortened: (§1)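 Standard NCCLS (M100-S11) MIC testing against Gram-positive and Gram-negative strains. Plates were incubated at 35 °C for 18–24 h. The MIC was read as the lowest concentration giving complete inhibition of visible bacterial growth.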

[3] = test system: Staphylococcus aureus; experiment: Antibacterial activity against methicillin-sensitive Staphylococcus aureus 10-11 after 18 to 24 hrs by NCCLS method; procedure, shortened: as §1
[4] = test system: Staphylococcus aureus; experiment: Antibacterial activity against methicillin-sensitive Staphylococcus aureus 10-13 after 18 to 24 hrs by NCCLS method; procedure, shortened: as §1
[5] = test system: Staphylococcus aureus; experiment: Antibacterial activity against methicillin-sensitive Staphylococcus aureus 10-14 after 18 to 24 hrs by NCCLS method; procedure, shortened: as §1
[6] = test system: Staphylococcus aureus; experiment: Antibacterial activity against methicillin-resistant Staphylococcus aureus 10-11 after 18 to 24 hrs by NCCLS method
Procedure, shortened: (§2)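 Incubated at 35 °C for 18–24 h under NCCLS (M100-S11) standards. MIC was read as the lowest concentration giving complete inhibition of visible bacterial growth.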

[7] = test system: Staphylococcus aureus; experiment: Antibacterial activity against methicillin-resistant Staphylococcus aureus 10-13 after 18 to 24 hrs by NCCLS method; procedure, shortened: as §2
[8] = test system: Staphylococcus aureus; experiment: Antibacterial activity against methicillin-resistant Staphylococcus aureus 10-15 after 18 to 24 hrs by NCCLS method; procedure, shortened: as §2
[9] = test system: Staphylococcus epidermidis; experiment: Antibacterial activity against methicillin-sensitive Staphylococcus epidermidis 10-11 after 18 to 24 hrs by NCCLS method; procedure, shortened: as §1
[10] = test system: Staphylococcus epidermidis; experiment: Antibacterial activity against methicillin-sensitive Staphylococcus epidermidis 10-15 after 18 to 24 hrs by NCCLS method; procedure, shortened: as §2
[11] = test system: Staphylococcus epidermidis; experiment: Antibacterial activity against methicillin-resistant Staphylococcus epidermidis 10-10 after 18 to 24 hrs by NCCLS method; procedure, shortened: as §2
[12] = test system: Staphylococcus epidermidis; experiment: Antibacterial activity against methicillin-resistant Staphylococcus epidermidis 10-13 after 18 to 24 hrs by NCCLS method; procedure, shortened: as §2
[13] = test system: Enterococcus faecalis; experiment: Antibacterial activity against Enterococcus faecalis 10-5 after 18 to 24 hrs by NCCLS method; procedure, shortened: as §1
[14] = test system: Enterococcus faecalis; experiment: Antibacterial activity against Enterococcus faecalis 10-6 after 18 to 24 hrs by NCCLS method; procedure, shortened: as §1
[15] = test system: Enterococcus faecalis; experiment: Antibacterial activity against Enterococcus faecalis 10-7 after 18 to 24 hrs by NCCLS method; procedure, shortened: as §1
[16] = test system: Enterococcus faecium; experiment: Antibacterial activity against Enterococcus faecium 10-6 after 18 to 24 hrs by NCCLS method; procedure, shortened: as §1
[17] = test system: Enterococcus faecium; experiment: Antibacterial activity against Enterococcus faecium 10-9 after 18 to 24 hrs by NCCLS method; procedure, shortened: as §1
[18] = test system: Streptococcus pneumoniae; experiment: Antibacterial activity against Streptococcus pneumoniae 10-1 after 18 to 24 hrs by NCCLS method; procedure, shortened: as §1
[19] = test system: Streptococcus pneumoniae; experiment: Antibacterial activity against Streptococcus pneumoniae 10-6 after 18 to 24 hrs by NCCLS method; procedure, shortened: as §1
[20] = test system: Escherichia coli; experiment: Antibacterial activity against Escherichia coli ATCC 25922 after 18 to 24 hrs by NCCLS method; procedure, shortened: as §1
[21] = test system: Escherichia coli; experiment: Antibacterial activity against Escherichia coli 10-1 after 18 to 24 hrs by NCCLS method; procedure, shortened: as §1
[22] = test system: Escherichia coli; experiment: Antibacterial activity against Escherichia coli 10-2 after 18 to 24 hrs by NCCLS method; procedure, shortened: as §1
[23] = test system: Escherichia coli; experiment: Antibacterial activity against Escherichia coli 10-3 after 18 to 24 hrs by NCCLS method; procedure, shortened: as §1
[24] = test system: Escherichia coli; experiment: Antibacterial activity against extended spectrum beta-lactamases producing Escherichia coli 10-2 after 18 to 24 hrs by NCCLS method; procedure, shortened: as §1
[25] = test system: Escherichia coli; experiment: Antibacterial activity against extended spectrum beta-lactamases producing Escherichia coli 10-3 after 18 to 24 hrs by NCCLS method; procedure, shortened: as §1
[26] = test system: Escherichia coli; experiment: Antibacterial activity against extended spectrum beta-lactamases producing Escherichia coli 10-4 after 18 to 24 hrs by NCCLS method; procedure, shortened: as §1
[27] = test system: Klebsiella pneumoniae; experiment: Antibacterial activity against Klebsiella pneumoniae 10-2 after 18 to 24 hrs by NCCLS method; procedure, shortened: as §1
[28] = test system: Klebsiella pneumoniae; experiment: Antibacterial activity against Klebsiella pneumoniae 10-3 after 18 to 24 hrs by NCCLS method; procedure, shortened: as §1
[29] = test system: Klebsiella pneumoniae; experiment: Antibacterial activity against Klebsiella pneumoniae 10-4 after 18 to 24 hrs by NCCLS method; procedure, shortened: as §1
[30] = test system: Klebsiella pneumoniae; experiment: Antibacterial activity against extended spectrum beta-lactamases producing Klebsiella pneumoniae 10-1 after 18 to 24 hrs by NCCLS method; procedure, shortened: as §1
[31] = test system: Klebsiella pneumoniae; experiment: Antibacterial activity against extended spectrum beta-lactamases producing Klebsiella pneumoniae 10-2 after 18 to 24 hrs by NCCLS method; procedure, shortened: as §1
[32] = test system: Klebsiella pneumoniae; experiment: Antibacterial activity against extended spectrum beta-lactamases producing Klebsiella pneumoniae 10-3 after 18 to 24 hrs by NCCLS method; procedure, shortened: as §1
[33] = test system: Pseudomonas aeruginosa; experiment: Antibacterial activity against Pseudomonas aeruginosa 10-5 after 18 to 24 hrs by NCCLS method; procedure, shortened: as §1
[34] = test system: Pseudomonas aeruginosa; experiment: Antibacterial activity against Pseudomonas aeruginosa 10-9 after 18 to 24 hrs by NCCLS method; procedure, shortened: as §1
[35] = test system: Pseudomonas aeruginosa; experiment: Antibacterial activity against Pseudomonas aeruginosa 10-12 after 18 to 24 hrs by NCCLS method; procedure, shortened: as §1
[36] = test system: Pseudomonas aeruginosa; experiment: Antibacterial activity against Pseudomonas aeruginosa 10-15 after 18 to 24 hrs by NCCLS method; procedure, shortened: as §1
[37] = test system: Pseudomonas aeruginosa; experiment: Antibacterial activity against Pseudomonas aeruginosa 10-18 after 18 to 24 hrs by NCCLS method; procedure, shortened: as §1
[38] = test system: Pseudomonas aeruginosa; experiment: Antibacterial activity against Pseudomonas aeruginosa 10-20 after 18 to 24 hrs by NCCLS method; procedure, shortened: as §1

COc1cc(CN2CCN(c3cc4c(cc3F)c(=O)c(C(=O)O)cn4C3CC3)CC2)ccc1OCc1ccccc1
MIC [1]: 16 µg/mL (≈ 28.7 µM) | MIC [2]: 2 µg/mL (≈ 3.59 µM) | MIC [3]: 0.5 µg/mL (≈ 0.897 µM) | MIC [4]: 2 µg/mL (≈ 3.59 µM) | MIC [5]: 1 µg/mL (≈ 1.79 µM) | MIC [6]: > 128 µg/mL | MIC [7]: > 128 µg/mL | MIC [8]: > 128 µg/mL | MIC [9]: 1 µg/mL (≈ 1.79 µM) | MIC [10]: 32 µg/mL (≈ 57.4 µM) | MIC [11]: 128 µg/mL (≈ 230 µM) | MIC [12]: 64 µg/mL (≈ 115 µM) | MIC [13]: 32 µg/mL (≈ 57.4 µM) | MIC [14]: 64 µg/mL (≈ 115 µM) | MIC [15]: 32 µg/mL (≈ 57.4 µM) | MIC [16]: 16 µg/mL (≈ 28.7 µM) | MIC [17]: 32 µg/mL (≈ 57.4 µM) | MIC [18]: 16 µg/mL (≈ 28.7 µM) | MIC [19]: 32 µg/mL (≈ 57.4 µM) | MIC [20]: 0.5 µg/mL (≈ 0.897 µM) | MIC [21]: > 128 µg/mL | MIC [22]: 32 µg/mL (≈ 57.4 µM) | MIC [23]: > 128 µg/mL | MIC [24]: > 128 µg/mL | MIC [25]: > 128 µg/mL | MIC [26]: > 128 µg/mL | MIC [27]: > 128 µg/mL | MIC [28]: 32 µg/mL (≈ 57.4 µM) | MIC [29]: > 128 µg/mL | MIC [30]: > 128 µg/mL | MIC [31]: > 128 µg/mL | MIC [32]: > 128 µg/mL | MIC [33]: 32 µg/mL (≈ 57.4 µM) | MIC [34]: 64 µg/mL (≈ 115 µM) | MIC [35]: 32 µg/mL (≈ 57.4 µM) | MIC [36]: 64 µg/mL (≈ 115 µM) | MIC [37]: 32 µg/mL (≈ 57.4 µM) | MIC [38]: 32 µg/mL (≈ 57.4 µM)

O=C(O)c1cn(C2CC2)c2cc(N3CCN(Cc4ccccc4)CC3)c(F)cc2c1=O
MIC [1]: 1 µg/mL (≈ 2.37 µM) | MIC [2]: 0.25 µg/mL (≈ 0.593 µM) | MIC [3]: 0.25 µg/mL (≈ 0.593 µM) | MIC [4]: 0.25 µg/mL (≈ 0.593 µM) | MIC [5]: 0.25 µg/mL (≈ 0.593 µM) | MIC [6]: 64 µg/mL (≈ 152 µM) | MIC [7]: 64 µg/mL (≈ 152 µM) | MIC [8]: 16 µg/mL (≈ 38 µM) | MIC [9]: 32 µg/mL (≈ 75.9 µM) | MIC [10]: 16 µg/mL (≈ 38 µM) | MIC [11]: 16 µg/mL (≈ 38 µM) | MIC [12]: 0.5 µg/mL (≈ 1.19 µM) | MIC [13]: 16 µg/mL (≈ 38 µM) | MIC [14]: 16 µg/mL (≈ 38 µM) | MIC [15]: 16 µg/mL (≈ 38 µM) | MIC [16]: 16 µg/mL (≈ 38 µM) | MIC [17]: 16 µg/mL (≈ 38 µM) | MIC [18]: 16 µg/mL (≈ 38 µM) | MIC [19]: 16 µg/mL (≈ 38 µM) | MIC [20]: 0.25 µg/mL (≈ 0.593 µM) | MIC [21]: > 128 µg/mL | MIC [22]: 16 µg/mL (≈ 38 µM) | MIC [23]: 16 µg/mL (≈ 38 µM) | MIC [24]: > 128 µg/mL | MIC [25]: > 128 µg/mL | MIC [26]: 16 µg/mL (≈ 38 µM) | MIC [27]: > 128 µg/mL | MIC [28]: 16 µg/mL (≈ 38 µM) | MIC [29]: > 128 µg/mL | MIC [30]: > 128 µg/mL | MIC [31]: > 128 µg/mL | MIC [32]: > 128 µg/mL | MIC [33]: 16 µg/mL (≈ 38 µM) | MIC [34]: 16 µg/mL (≈ 38 µM) | MIC [35]: 16 µg/mL (≈ 38 µM) | MIC [36]: 32 µg/mL (≈ 75.9 µM) | MIC [37]: 8 µg/mL (≈ 19 µM) | MIC [38]: 16 µg/mL (≈ 38 µM)

From ChEMBL document CHEMBL2157880, “Synthesis, antimycobacterial and antibacterial activity of ciprofloxacin derivatives containing a N-substituted benzyl moiety” (2012)
